Laboratory results from ChEMBL document CHEMBL1149247, “New COX-2/5-LOX inhibitors: apoptosis-inducing agents potentially useful in prostate cancer chemotherapy” (J Med Chem, 2004).
The source made the active and inactive calls. No cut-off for these calls is given here.

Tests used:
[1] = molecular target: T1, Prostaglandin G/H synthase 2 (Homo sapiens, UniProt P35354); assay: Inhibition of COX2 expressed in CHO cells assessed as inhibition of arachidonic acid-stimulated PGE2 production by enzyme immunoassay
T1 sequence (P35354 whole entry): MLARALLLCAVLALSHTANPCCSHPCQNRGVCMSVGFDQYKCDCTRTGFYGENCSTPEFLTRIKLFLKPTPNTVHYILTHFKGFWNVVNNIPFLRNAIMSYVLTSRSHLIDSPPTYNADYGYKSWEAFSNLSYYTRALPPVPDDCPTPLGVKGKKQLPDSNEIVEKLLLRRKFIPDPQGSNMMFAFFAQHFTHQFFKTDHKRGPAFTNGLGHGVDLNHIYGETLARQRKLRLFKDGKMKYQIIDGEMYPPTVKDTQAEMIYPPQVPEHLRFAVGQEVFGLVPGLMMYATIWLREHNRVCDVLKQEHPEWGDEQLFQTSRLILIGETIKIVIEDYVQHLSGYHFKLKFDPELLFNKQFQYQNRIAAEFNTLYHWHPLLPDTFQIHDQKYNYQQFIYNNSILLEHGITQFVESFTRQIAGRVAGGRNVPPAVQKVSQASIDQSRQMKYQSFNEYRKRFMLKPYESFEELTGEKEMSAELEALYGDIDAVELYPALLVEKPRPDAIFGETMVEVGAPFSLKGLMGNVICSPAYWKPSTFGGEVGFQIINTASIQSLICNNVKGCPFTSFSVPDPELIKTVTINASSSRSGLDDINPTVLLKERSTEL

[2] = molecular target: T2, Polyunsaturated fatty acid 5-lipoxygenase (Homo sapiens, UniProt P09917); assay: Inhibition of 5LOX in human whole blood assessed as inhibition of calcium ionophore A 23187-stimulated 5HETE production by HPLC analysis; type: functional, tissue-based
T2 sequence (P09917 whole entry): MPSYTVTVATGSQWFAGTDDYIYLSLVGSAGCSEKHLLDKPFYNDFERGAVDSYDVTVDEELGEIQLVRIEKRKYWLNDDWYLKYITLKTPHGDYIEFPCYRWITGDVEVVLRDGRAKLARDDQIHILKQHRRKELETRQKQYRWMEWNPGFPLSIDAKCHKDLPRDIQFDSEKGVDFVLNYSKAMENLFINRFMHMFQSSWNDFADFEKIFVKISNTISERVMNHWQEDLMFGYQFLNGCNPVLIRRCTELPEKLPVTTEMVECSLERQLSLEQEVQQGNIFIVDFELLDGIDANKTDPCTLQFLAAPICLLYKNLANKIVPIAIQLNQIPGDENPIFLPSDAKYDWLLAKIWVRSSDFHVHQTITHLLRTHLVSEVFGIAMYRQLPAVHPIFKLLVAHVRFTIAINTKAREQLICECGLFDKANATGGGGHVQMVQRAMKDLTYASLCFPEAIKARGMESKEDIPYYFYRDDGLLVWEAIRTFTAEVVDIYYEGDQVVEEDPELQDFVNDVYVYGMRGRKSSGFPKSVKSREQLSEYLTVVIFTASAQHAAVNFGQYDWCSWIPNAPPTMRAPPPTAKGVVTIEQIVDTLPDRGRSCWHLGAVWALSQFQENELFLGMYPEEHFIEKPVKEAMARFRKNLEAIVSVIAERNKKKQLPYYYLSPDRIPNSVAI
Outline: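 Heparinized human whole blood, 1 mL aliquots, preincubated 15 min at 37 °C with compound or DMSO vehicle; then stimulated with 40 μM A 23187 for 15 min at 37 °C. 5-HETE extracted into ethyl acetate, then HPLC on a C18 column, methanol/water/acetic acid 80:20:0.08, pH 6.0, UV at 234 nm. IC50 from n = 2.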

Homo sapiens = species on record: Homo sapiens; assay: Selectivity for COX2 over COX1
Outline: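 Ratio of COX-1 to COX-2 IC50s, each taken from PGE2 production in CHO cells transfected with COX-1 or with COX-2. Cells were seeded and, 18 h later, given fresh Ham's F12 with 10% fetal calf serum with or without compound. After 10 min they were stimulated with arachidonic acid, then for 10 min with calcium ionophore A 23187. Intracellular PGE2 was read by enzyme immunoassay, n = 2.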

[3] = molecular target: Prostaglandin G/H synthase 1 (Homo sapiens, UniProt P23219); assay: Inhibition of COX1 expressed in CHO cells assessed as inhibition of arachidonic acid-stimulated PGE2 production by enzyme immunoassay; type: functional, cell-based
LNCaP [4] = assay: Cell cycle arrest in human LNCaP cells by accumulation at subG1 phase at 10 uM after 72 hrs by FACS flow cytometry; type: functional
Outline: (§1)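 LNCaP or PC 3 cells seeded in 6-well plates, synchronized 24 h in serum-free medium, treated 72 h with varying compound concentrations; trypsinized cells pooled with supernatants, pelleted, fixed in cold ethanol overnight at 4 °C, then 30 min in PBS with RNase and propidium iodide. FACScan flow cytometry quantified sub-G1 (sub-diploid), G1, S and G2-M fractions as percent of cells.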

PC-3 [5] = assay: Antiproliferative activity against androgen-independent human PC3 cells at 100 uM after 72 hrs by MTT test; type: functional
Outline: (§2)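 Prostate carcinoma cells kept at 37 °C, 5% CO2 in RPMI 1640 with 10% fetal calf serum; seeded 1.8 × 10⁴ (PC 3) or 5.0 × 10⁴ (LNCaP) cells/well, grown 3 days, serum-starved 24 h for synchronization, then exposed 72 h to compounds in medium (<0.1% DMSO); growth read by colorimetric MTT. Mean of at least four independent determinations; single-dose lines at 100 μM.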

LNCaP [6] = assay: Cell cycle arrest in human LNCaP cells by accumulation at S phase at 10 uM after 72 hrs by FACS flow cytometry; type: functional; outline: as §1
LNCaP [7] = assay: Antiproliferative activity against androgen-sensitive human LNCaP cells at 100 uM after 72 hrs by MTT test; type: functional; outline: as §2
LNCaP [8] = assay: Cell cycle arrest in human LNCaP cells by accumulation at G1 phase at 10 uM after 72 hrs by FACS flow cytometry; type: functional; outline: as §1
LNCaP [9] = assay: Cell cycle arrest in human LNCaP cells by accumulation at G2M phase at 10 uM after 72 hrs by FACS flow cytometry; type: functional; outline: as §1
PC-3 [10] = assay: Antiproliferative activity against androgen-independent human PC3 cells after 72 hrs by MTT test; type: functional, cell-based; conditions: PC-3, 72 h; outline: as §2
LNCaP [11] = assay: Cell cycle arrest in human LNCaP cells assessed as induction of G1 block at 100 uM by FACS flow cytometry; type: functional, cell-based; outline: as §1
LNCaP [12] = assay: Antiproliferative activity against androgen-sensitive human LNCaP cells after 72 hrs by MTT test; type: functional, cell-based; outline: as §2
LNCaP [13] = assay: Cell cycle arrest in human LNCaP cells by accumulation at G1 phase at 50 uM after 72 hrs by FACS flow cytometry; type: functional; outline: as §1
PC-3 [14] = assay: Cell cycle arrest in human PC3 cells by accumulation at subG1 phase at 50 uM after 72 hrs by FACS flow cytometry; type: functional; outline: as §1
PC-3 [15] = assay: Cell cycle arrest in human PC3 cells by accumulation at G2M phase at 50 uM after 72 hrs by FACS flow cytometry; type: functional; outline: as §1
LNCaP [16] = assay: Cell cycle arrest in human LNCaP cells by accumulation at G2M phase at 50 uM after 72 hrs by FACS flow cytometry; type: functional; outline: as §1
PC-3 [17] = assay: Cell cycle arrest in human PC3 cells by accumulation at S phase at 50 uM after 72 hrs by FACS flow cytometry; type: functional; outline: as §1
LNCaP [18] = assay: Cell cycle arrest in human LNCaP cells by accumulation at S phase at 50 uM after 72 hrs by FACS flow cytometry; type: functional; outline: as §1
LNCaP [19] = assay: Cell cycle arrest in human LNCaP cells by accumulation at subG1 phase at 50 uM after 72 hrs by FACS flow cytometry; type: functional; outline: as §1
PC-3 [20] = assay: Cell cycle arrest in human PC3 cells by accumulation at G1 phase at 50 uM after 72 hrs by FACS flow cytometry; type: functional; outline: as §1

Prostaglandin G/H synthase 1, sequence (P23219 whole entry): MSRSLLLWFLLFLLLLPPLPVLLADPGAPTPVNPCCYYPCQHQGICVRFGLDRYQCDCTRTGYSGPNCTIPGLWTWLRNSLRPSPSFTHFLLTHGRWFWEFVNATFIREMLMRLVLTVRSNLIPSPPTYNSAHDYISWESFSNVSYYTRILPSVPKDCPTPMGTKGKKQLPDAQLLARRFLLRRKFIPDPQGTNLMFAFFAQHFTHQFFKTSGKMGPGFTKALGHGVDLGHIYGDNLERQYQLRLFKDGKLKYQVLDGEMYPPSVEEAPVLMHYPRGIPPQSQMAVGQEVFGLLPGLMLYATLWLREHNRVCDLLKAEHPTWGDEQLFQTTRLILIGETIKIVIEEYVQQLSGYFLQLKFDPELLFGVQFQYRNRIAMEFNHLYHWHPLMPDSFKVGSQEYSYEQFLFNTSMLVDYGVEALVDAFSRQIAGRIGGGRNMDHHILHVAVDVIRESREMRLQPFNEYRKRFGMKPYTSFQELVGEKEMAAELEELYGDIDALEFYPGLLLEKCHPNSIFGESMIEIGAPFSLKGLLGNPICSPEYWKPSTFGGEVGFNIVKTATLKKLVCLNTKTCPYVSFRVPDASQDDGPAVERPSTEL

SMILES | IC50 [1] [nM] | IC50 [2] [nM] | Selectivity ratio (Homo sapiens) | IC50 [3] [nM] | Activity (LNCaP [4]) [%] | Activity (PC-3 [5]) [%] | Activity (LNCaP [6]) [%] | Activity (LNCaP [7]) [%] | Activity (LNCaP [8]) [%] | Activity (LNCaP [9]) [%] | other results
CS(=O)(=O)c1ccc(-n2nc(COc3cccc(N4CCOCC4)c3)cc2-c2ccccc2)cc1 | 920 | > 10000 | 41 | 38100 |  |  |  |  |  |  | 
COc1cc(OCc2cc(-c3ccccc3)n(-c3ccc(S(C)(=O)=O)cc3)n2)cc(OC)c1OC | 220 | > 10000 | 78 | 17600 |  |  |  |  |  |  | 
COC1(c2cc(F)cc(OCc3cc(-c4ccccc4)n(-c4ccc(C)cc4)n3)c2)CCOCC1 | 930 | 720 | 1 | 1560 | 3.5 | 0 | 10.7 | 18 | 71.3 | 14.6 | 
COC1(c2cc(F)cc(OCc3cc(-c4ccccc4)n(-c4ccc(C)c(C)c4)n3)c2)CCOCC1 | 410 | 760 |  |  | 3.9 |  | 11.5 | 26 | 69.5 | 15 | IC50 (PC-3 [10]): 55000 nM
CS(=O)(=O)c1ccc(C2=C(c3ccccc3)C(=O)OC2)cc1 [ROFECOXIB] |  |  |  |  | 4 | 15 | 11.4 | 0 | 69.4 | 15.2 | Activity (LNCaP [11]): inactive
COC1(c2cc(F)cc(OCc3cc(-c4ccccc4)n(-c4ccc(OC(F)(F)F)cc4)n3)c2)CCOCC1 | 820 | 850 |  |  | 3.6 | 0 | 10.6 | 0 | 74.7 | 11 | 
CS(=O)(=O)c1ccc(-n2nc(COc3ccc4c(c3)OCO4)cc2-c2ccccc2)cc1 | 450 | > 10000 | 35 | 15800 |  |  |  |  |  |  | 
COC1(c2cc(F)cc(OCc3ccc4c(ccc(=O)n4C)c3)c2)CCOCC1 [ZD-2138] | > 100000 | 83 |  | > 100000 |  |  |  |  |  |  | 
Cc1ccc(-c2cc(C(F)(F)F)nn2-c2ccc(S(N)(=O)=O)cc2)cc1 [CELECOXIB] |  | > 10000 |  |  | 3.9 |  | 9 |  | 75.7 | 11.3 | IC50 (LNCaP [12]): 50400 nM; Activity (LNCaP [13]): 78%; Activity (PC-3 [14]): 2.4%; Activity (PC-3 [15]): 23.5%; Activity (LNCaP [16]): 11.1%; IC50 (PC-3 [10]): 47000 nM; Activity (PC-3 [17]): 5.8%; Activity (LNCaP [18]): 6.9%; Activity (LNCaP [19]): 4%; Activity (PC-3 [20]): 68.5%
CS(=O)(=O)c1ccc(-n2nc(COc3cc(F)cc(C#N)c3)cc2-c2ccccc2)cc1 | 570 | > 10000 | 176 | 99600 |  |  |  |  |  |  | 

More lines, main results first:

IC50 [1] [nM] | IC50 [2] [nM] | Selectivity ratio (Homo sapiens) | IC50 [3] [nM] | SMILES | Activity (LNCaP [4]) [%] | Activity (PC-3 [5]) [%] | Activity (LNCaP [6]) [%] | Activity (LNCaP [7]) [%] | Activity (LNCaP [8]) [%] | Activity (LNCaP [9]) [%] | other results
310 | > 10000 | 142 | 44300 | COc1cc(F)cc(OCc2cc(-c3ccccc3)n(-c3ccc(S(C)(=O)=O)cc3)n2)c1 |  |  |  |  |  |  | 
900 | > 10000 | > 112 | > 100000 | CCOc1cccc(OCc2cc(-c3ccccc3)n(-c3ccc(S(C)(=O)=O)cc3)n2)c1 |  |  |  |  |  |  | 
610 | 570 | 12 | 7140 | COC1(c2cc(F)cc(OCc3cc(-c4ccccc4)n(-c4ccccc4)n3)c2)CCOCC1 | 3 | 0 | 10.6 | 0 | 72.9 | 13.9 | 
930 | 830 | 2 | 1810 | COC1(c2cc(F)cc(OCc3cc(-c4ccccc4)n(-c4ccc(Cl)cc4)n3)c2)CCOCC1 | 2.5 | 0 | 11.1 | 0 | 75.5 | 11.1 | 
700 | 800 |  |  | COC1(c2cc(F)cc(OCc3cc(-c4ccccc4)n(-c4ccc(Cl)c(Cl)c4)n3)c2)CCOCC1 | 4.6 | 21 | 11.5 | 32 | 68.2 | 15.5 | 
740 | > 10000 | > 134 | > 100000 | CS(=O)(=O)c1ccc(-n2nc(COc3cccc([N+](=O)[O-])c3)cc2-c2ccccc2)cc1 |  |  |  |  |  |  | 
300 | 770 | < 1 | 36 | COc1ccc(-n2nc(COc3cc(F)cc(C4(OC)CCOCC4)c3)cc2-c2ccccc2)cc1 | 2.8 |  | 11.4 |  | 69 | 17 | 
960 | 480 | 1 | 1130 | COC1(c2cc(F)cc(OCc3cc(-c4ccccc4)n(-c4ccc(F)cc4)n3)c2)CCOCC1 | 4 | 7 | 9.7 | 3 | 71.3 | 15.3 | 
700 | > 10000 | > 142 | > 100000 | COc1ccc(OCc2cc(-c3ccccc3)n(-c3ccc(S(C)(=O)=O)cc3)n2)cc1OC |  |  |  |  |  |  | 
870 | > 10000 | 29 | 25100 | COc1cc(OC)cc(OCc2cc(-c3ccccc3)n(-c3ccc(S(C)(=O)=O)cc3)n2)c1 |  |  |  |  |  |  | 
